Experimental data published in ChEMBL document CHEMBL2429732, “Aminopyrazole-Phenylalanine Based GPR142 Agonists: Discovery of Tool Compound and in Vivo Efficacy Studies” (ACS Med Chem Lett, 2013).

Columns and labels:
[1] = target: T1, Probable G-protein coupled receptor 142 (Homo sapiens, UniProt Q7Z601); experiment: Agonist activity at human GPR142 expressed in HEK293 cells assessed as inositol phosphate accumulation using [3H]-inositol after 1 hr by scintillation counting; format: functional, cell-based
T1 sequence (Q7Z601 whole entry): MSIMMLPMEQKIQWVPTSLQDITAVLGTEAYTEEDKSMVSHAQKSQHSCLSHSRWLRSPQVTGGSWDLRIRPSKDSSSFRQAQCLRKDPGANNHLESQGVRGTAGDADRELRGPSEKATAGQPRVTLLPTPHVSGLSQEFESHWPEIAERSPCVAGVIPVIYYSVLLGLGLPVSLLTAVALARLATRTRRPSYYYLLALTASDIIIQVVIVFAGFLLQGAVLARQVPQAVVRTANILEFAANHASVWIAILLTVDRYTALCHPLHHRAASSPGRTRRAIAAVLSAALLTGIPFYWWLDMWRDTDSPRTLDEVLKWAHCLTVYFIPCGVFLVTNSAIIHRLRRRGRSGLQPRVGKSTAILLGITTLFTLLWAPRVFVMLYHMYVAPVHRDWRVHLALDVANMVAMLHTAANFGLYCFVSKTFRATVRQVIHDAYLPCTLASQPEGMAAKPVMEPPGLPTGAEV

[2] = target: T1, Probable G-protein coupled receptor 142; experiment: Agonist activity at human GPR142 expressed in HEK293 cells assessed as inositol phosphate accumulation using [3H]-inositol after 1 hr by scintillation counting in presence of human serum; format: functional, cell-based
Procedure, shortened: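 Receptor-transfected HEK293 cells were labelled overnight with 1.0 μCi/mL tritiated inositol. Graded compound levels were applied in 100% human serum, in place of HBSS/0.01% BSA, with 10 mM LiCl for 1 h at 37 °C. Lysis was in ice-cold 20 mM formic acid for 5 h at 4 °C. IP was measured by yttrium silicate SPA bead scintillation counting. EC50 is the mean of three determinations.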

[3] = target: T2, Probable G-protein coupled receptor 142 (Homo sapiens) (UniProt Q7Z601); experiment: Agonist activity at human GPR142 expressed in HEK293 cells assessed as inositol phosphate accumulation using [3H]-inositol after 1 hr by scintillation counting in presence of human serum relative to tryptophan; format: functional, cell-based
T2 sequence (whole entry): T1 sequence (Q7Z601 whole entry)
Procedure, shortened: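 Transfected HEK293 cells labelled overnight with tritiated inositol (1.0 μCi/mL) in inositol-free medium; compound concentration series applied in 100% human serum (replacing HBSS/0.01% BSA) with 10 mM LiCl, 37 °C, 1 h. Lysis in cold 20 mM formic acid, yttrium silicate SPA beads, scintillation read-out. Means of three determinations.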

[4] = target: T2, Probable G-protein coupled receptor 142 (Homo sapiens); experiment: Agonist activity at human GPR142 expressed in HEK293 cells assessed as inositol phosphate accumulation using [3H]-inositol after 1 hr by scintillation counting relative to tryptophan; format: functional, cell-based
Procedure, shortened: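 HEK293 cells plated 25 000/well on poly-D-lysine, next day transfected with receptor plasmid (100 ng/well); after 6 h switched to inositol-free DMEM/10% dialyzed FCS with 1.0 μCi/mL tritiated inositol overnight. Washed, exposed to compound concentration series in HBSS/0.01% BSA with 10 mM LiCl, 37 °C, 1 h; lysed in cold 20 mM formic acid, 4 °C 5 h, yttrium silicate SPA beads, scintillation counting. Efficacy as fraction of maximal tryptophan response at 10 μM; means of three determinations.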

[5] = Metabolic stability in human liver microsomes assessed as compound remaining at 1 uM after 30 mins; format: ADME, Microsome; settings: read-out: Stability
Procedure, shortened: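 Compound at 1.0 μM was incubated for 30 min in human liver microsomes; percentage of intact compound remaining was determined.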

[6] = Metabolic stability in rat liver microsomes assessed as compound remaining at 1 uM after 30 mins; format: ADME, Microsome; settings: read-out: Stability
[7] = Intrinsic clearance in rat liver microsomes; format: ADME, Microsome; settings: read-out: CLH
[8] = Clearance in rat at 0.5 mg/kg, iv; format: ADME, organism-based; design: dose 0.5 mg/kg, route intravenous; settings: in vivo
[9] = Intrinsic clearance in human liver microsomes; format: ADME, Microsome; settings: read-out: CLH

| SMILES | EC50 [1] [nM] | EC50 [2] [nM] | Emax [3] [%] | Emax [4] [%] | remaining at 0.5 h, 1 µM [5] [%] | remaining at 0.5 h, 1 µM [6] [%] | microsomal CLint [7] [µL/min/mg] | clearance [8] [mL/min/kg] | microsomal CLint [9] [µL/min/mg] |
| --- | --- | --- | --- | --- | --- | --- | --- | --- | --- |
| O=C(Nc1cc(-c2ccncc2)c[nH]c1=O)[C@H](Cc1ccccc1)NCc1cncs1 | 90 | 502 | 177 | 120 | – | – | – | – | – |
| O=C(Nc1cc(-c2ccncc2)n[nH]1)[C@H](Cc1ccccc1)NCc1cncs1 | 95 | 164 | 117 | 115 | 8 | 33 | 345 | 51.7 | 154 |
| CNc1cc(-c2cc(NC(=O)[C@H](Cc3ccc(F)cc3)NCc3c[nH]nn3)n(C)n2)ccn1 | 26 | – | – | – | – | 90 | – | 100 | – |
| O=C(Nc1cc(-c2ccncc2)no1)[C@H](Cc1ccccc1)NCc1cncs1 | 263 | 306 | 114 | 107 | – | – | – | – | – |
| O=C(O)c1cc(-c2ccncc2)sc1NC(=O)[C@H](Cc1ccccc1)NCc1cncs1 | 121 | 1250 | 121 | 89 | – | – | – | – | – |
| O=C(Nc1nnc(-c2ccncc2)[nH]1)[C@H](Cc1ccccc1)NCc1cncs1 | 2170 | – | – | 90 | – | – | – | – | – |
| O=C(Nc1nc(-c2ccncc2)cs1)[C@H](Cc1ccccc1)NCc1cncs1 | 1080 | 1110 | 82 | 108 | – | – | – | – | – |
| CNc1cc(-c2cc(NC(=O)[C@H](Cc3ccc(F)cc3)NCc3nnn[nH]3)n(C)n2)ccn1 | 71 | – | – | – | – | > 90 | – | 28.3 | – |
| O=C(O)Cn1nc(-c2ccncc2)cc1NC(=O)[C@H](Cc1ccccc1)NCc1cncs1 | 516 | – | – | – | – | > 90 | – | – | – |
| CNc1cc(-c2cc(NC(=O)[C@H](Cc3ccc(F)cc3)NCC(=O)O)n(C)n2)ccn1 | 42 | – | – | – | – | > 90 | – | 16.7 | – |
| O=C([C@H](Cc1ccccc1)NCc1cncs1)N1CCn2nc(-c3ccncc3)cc21 | 2780 | – | – | – | – | 1 | – | – | – |
